Experimental data from ChEMBL document CHEMBL1125894, “Dual-action cephalosporins: cephalosporin 3'-quaternary ammonium quinolones” (1991).
≈ marks a conversion by molar mass, not a printed value. Where “and” joins values, the source holds several entries; their conditions need not be identical. Equal values may be shown once.

Experiments:
Type in all cases: functional
Serratia marcescens [1] = assay: In vitro antibacterial activity against Serratia marcescens SM
Procedure, shortened: (§1)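 Serial 2-fold dilutions in the NCCLS broth microdilution method for aerobic nonfastidious organisms, with an 18-h incubation. The value is reported as the minimum inhibitory concentration (MIC).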

Klebsiella pneumoniae [2] = assay: In vitro antibacterial activity against Klebsiella pneumoniae A; procedure, shortened: as §1
Staphylococcus aureus [3] = assay: In vitro antibacterial activity against Staphylococcus aureus Smith(MS)
Procedure, shortened: (§2)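 Staphylococci were tested by the standard agar dilution procedure using serial 2-fold dilutions of agent. The value is reported as the MIC.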

Citrobacter freundii [4] = assay: In vitro antibacterial activity against Citrobacter freundii BS 16; procedure, shortened: as §1
Streptococcus pyogenes [5] = assay: In vitro antibacterial activity against Streptococcus pyogenes 4
Procedure, shortened: (§3)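 Broth macrodilution with serial 2-fold dilutions in cation-supplemented Mueller-Hinton broth containing 10% goat serum. The value is reported as the MIC.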

Enterobacter cloacae [6] = assay: In vivo activity in murine against Enterobacter cloacae 5699 infection after sc administration.
Procedure, shortened: (§4)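 Mouse protection test in CD1 Swiss albino mice (18–20 g). Mice were infected intraperitoneally with 0.5 mL of a diluted bacterial suspension, then treated within 5 min with one 1.0 mL subcutaneous dose at the dorsal base of the neck. Doses ranged from 0.05 to 250 mg/kg, with six mice per group. ED50 was calculated by the Reed–Muench method.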

Streptococcus pyogenes [7] = assay: In vivo activity in murine against Streptococcus pyogenes 4 infection after sc administration.; procedure, shortened: as §4
Pseudomonas aeruginosa [8] = assay: In vivo activity in murine against Pseudomonas aeruginosa 5712 infection after sc administration.
Procedure, shortened: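 Mouse protection test in CD1 Swiss albino mice (18–20 g) infected intraperitoneally with 0.5 mL of diluted P. aeruginosa suspension. Mice received 1.0 mL subcutaneously at the neck base within 5 min of infection and a second treatment 3 h after infection. Doses ranged from 0.05 to 250 mg/kg, with six mice per group. ED50 was calculated by the Reed–Muench method.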

Staphylococcus aureus [9] = assay: In vivo activity in murine against Staphylococcus aureus 753(MR) infection after sc administration.; procedure, shortened: as §4
Serratia marcescens [10] = assay: In vivo activity in murine against Serratia marcescens SM infection after sc administration.; procedure, shortened: as §4
Escherichia coli [11] = assay: In vitro antibacterial activity against Escherichia coli 257; procedure, shortened: as §1
Klebsiella pneumoniae [12] = assay: In vivo activity in murine against Klebsiella pneumoniae A infection after sc administration.; procedure, shortened: as §4
Escherichia coli [13] = assay: In vivo activity in murine against Escherichia coli 257 infection after sc administration.; procedure, shortened: as §4
Staphylococcus aureus [14] = assay: In vitro antibacterial activity against Staphylococcus aureus 95(MR); procedure, shortened: as §2
Enterobacter cloacae [15] = assay: In vitro antibacterial activity against Enterobacter cloacae 5699; procedure, shortened: as §1
Staphylococcus aureus [16] = assay: In vivo activity in murine against Staphylococcus aureus Smith (MS) infection after sc administration.; procedure, shortened: as §4
Citrobacter freundii [17] = assay: In vivo activity in murine against Citrobacter freundii BS#16 infection after sc administration.
Procedure, shortened: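 CD1 Swiss albino mice (18–20 g) infected intraperitoneally with 0.5 mL diluted bacterial culture suspension. Single subcutaneous treatment within 5 min, 1.0 mL at dorsal base of neck, serial dilutions spanning 0.05–250 mg/kg. Six mice per treatment and control group. ED50 (50% protective dose) derived by Reed and Muench method.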

Enterobacter cloacae [18] = assay: In vitro antibacterial activity against Enterobacter cloacae P99; procedure, shortened: as §1
Streptococcus pneumoniae [19] = assay: In vitro antibacterial activity against Streptococcus pneumoniae 6301; procedure, shortened: as §3
Streptococcus pneumoniae [20] = assay: In vivo activity in murine against Streptococcus pneumoniae 6301 infection after sc administration.; procedure, shortened: as §4
Pseudomonas aeruginosa [21] = assay: In vitro antibacterial activity against Pseudomonas aeruginosa 5712; procedure, shortened: as §1

- MIC (Serratia marcescens [1]): 0.25 µg/mL (≈ 0.677 µM)
- MIC (Klebsiella pneumoniae [2]): 0.031 µg/mL (≈ 0.0839 µM)
- MIC (Staphylococcus aureus [3]): 0.25 µg/mL (≈ 0.677 µM)
- MIC (Citrobacter freundii [4]): 0.25 µg/mL (≈ 0.677 µM)
- MIC (Streptococcus pyogenes [5]): 4 µg/mL (≈ 10.8 µM)
- MIC (Escherichia coli [11]): 0.031 µg/mL (≈ 0.0839 µM)
- MIC (Staphylococcus aureus [14]): 0.25 µg/mL (≈ 0.677 µM)
- MIC (Enterobacter cloacae [15]): 0.063 µg/mL (≈ 0.171 µM)
- MIC (Enterobacter cloacae [18]): 0.031 µg/mL (≈ 0.0839 µM)
- MIC (Streptococcus pneumoniae [19]): 8 µg/mL (≈ 21.7 µM)
- MIC (Pseudomonas aeruginosa [21]): 4 µg/mL (≈ 10.8 µM)
SMILES: CN1CCN(c2c(F)cc3c(=O)c(C(=O)O)cn(CCF)c3c2F)CC1 [FLEROXACIN]
- ED50 (Enterobacter cloacae [6]): < 2 mg/kg
- ED50 (Streptococcus pyogenes [7]): > 250 mg/kg
- ED50 (Pseudomonas aeruginosa [8]): 14 mg/kg and 31 mg/kg
- ED50 (Staphylococcus aureus [9]): 2.8 mg/kg
- ED50 (Serratia marcescens [10]): < 2 mg/kg
- ED50 (Klebsiella pneumoniae [12]): 0.3 mg/kg
- ED50 (Escherichia coli [13]): 0.26 mg/kg
- ED50 (Escherichia coli [13]; Escherichia coli, sc, read-out: ED50): 0.25 mg/kg
- ED50 (Staphylococcus aureus [16]): 0.65 mg/kg
- ED50 (Citrobacter freundii [17]): 2 mg/kg
- ED50 (Streptococcus pneumoniae [20]): > 250 mg/kg
